What all share (assay type): functional, cell-based
Assay [1] deals with A549. Put plainly: Inhibition of the growth against human non-small-lung carcinoma (A549) cell line after 72 hr exposure. To be noted: A549, 72 h.
Assay [2] deals with A121. Put plainly: Inhibition of the growth against human Ovarian Carcinoma (A121) cell line after 72 hr exposure. Particulars: A121, 72 h. In outline:
(§1)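 SRB assay. Cells were seeded at 400/well, allowed to attach overnight, and grown in RPMI-1640 with 5% FBS and 5% Nu serum. Compounds were dissolved in DMSO, diluted in medium and applied to triplicate wells for 72 h. Cells were fixed with cold 50% TCA (1 h, 4 °C), stained with 0.4% SRB for 5 min, rinsed with 0.1% acetic acid and solubilized in 10 mM Tris pH 10.5. OD was read at 570 nm. IC50 came from a weighted sigmoid-Emax nonlinear fit.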

In assay [3] the test system is HT-29. Put plainly: Inhibition of the growth against human Colon Carcinoma (HT-29) cell line after 72 hr exposure. To be noted: HT-29, 72 h. In outline:
as §1

The subject of assay [4] is MCF7R. Put plainly: Inhibition of the growth against human mammary carcinoma 180 fold resistant to doxorubicin (MCF-7-R) cell line after 72 hr exposure.
In assay [5] the test system is MCF7. Put plainly: Inhibition of the growth against human mammary carcinoma (MCF-7) cell line after 72 hr exposure. To be noted: MCF7, 72 h. In outline: as §1

For orientation: IC50 means the concentration that inhibits the measured activity by half. A lower IC50 goes with inhibition by little substance. Consider `CC(=O)OC1C(=O)C2(C)C(O)CC3OCC3(OC(C)=O)C2C(OC(=O)C=C(C)C)C2(O)CC(OC(=O)C(O)C(CC(C)C)NC(=O)OC(C)(C)C)C(C)=C1C2(C)C` (stereo not given), for which the IC50 in assay [1] is 30 nM; in assay [2] it was 54 nM; in assay [3] it was 89 nM; in assay [4], over 1000 nM; in assay [5], 84 nM.

`CC(=O)OC1C(=O)C2(C)C(O)CC3OCC3(OC(C)=O)C2C(OC(=O)C2CCCCC2)C2(O)CC(OC(=O)C(O)C(C=C(C)C)NC(=O)OC(C)(C)C)C(C)=C1C2(C)C` (stereo not given): the IC50 in assay [1] was found to be 1.3 nM; in assay [2], 1.5 nM; in assay [3], 1.7 nM; in assay [4], 26 nM; in assay [5], 0.5 nM.

As to `CC(=O)OC1C(=O)C2(C)C(O)CC3OCC3(OC(C)=O)C2C(OC(=O)CC(C)C)C2(O)CC(OC(=O)C(O)C(CC(C)C)NC(=O)OC(C)(C)C)C(C)=C1C2(C)C` (stereo not given), the IC50 was 47 nM in assay [1]; 55 nM in assay [2]; 52 nM in assay [3]; 1080 nM in assay [4]; 43 nM in assay [5].

Regarding `CC(=O)OC1C(=O)C2(C)C(O)CC3OCC3(OC(C)=O)C2C(OC(=O)C=C(C)C)C2(O)CC(OC(=O)C(O)C(NC(=O)OC(C)(C)C)c3ccccc3)C(C)=C1C2(C)C` (stereo not given), the IC50 worked out at 2.9 nM in assay [1]; 2.7 nM in assay [2]; 3.5 nM in assay [3]; 140 nM in assay [4]; 1.1 nM in assay [5].

In the case of `C/C=C/C(NC(=O)OC(C)(C)C)C(O)C(=O)OC1CC2(O)C(OC(=O)C3CCCCC3)C3C4(OC(C)=O)COC4CC(O)C3(C)C(=O)C(OC(C)=O)C(=C1C)C2(C)C` (stereo not given), the IC50 in assay [1] was 12 nM; in assay [2], 6.6 nM; in assay [3] it was 8.5 nM; in assay [4], 446 nM; in assay [5], 3.2 nM.

`CC(=O)OC1C(=O)C2(C)C(O)CC3OCC3(OC(C)=O)C2C(OC(=O)C2CCCCC2)C2(O)CC(OC(=O)C(O)C(CC(C)C)NC(=O)OC(C)(C)C)C(C)=C1C2(C)C` (stereo not given): the IC50 in assay [1] is 7.7 nM; in assay [2], 3.2 nM; in assay [3], 5.6 nM; in assay [4], 57 nM; in assay [5] it was 1.8 nM.

In the case of `CC(=O)O[C@H]1C(=O)[C@@]2(C)[C@H]([C@H](OC(=O)c3ccccc3)[C@]3(O)C[C@H](OC(=O)[C@H](O)[C@H](C=C(C)C)NC(=O)OC(C)(C)C)C(C)=C1C3(C)C)[C@]1(OC(C)=O)CO[C@@H]1C[C@@H]2O`, the IC50 in assay [1] was 0.3 nM; in assay [2] it was 0.5 nM; in assay [3] it was 0.6 nM; in assay [4] it was 12 nM; in assay [5] it was 0.6 nM.

Consider `CC(=O)OC1C(=O)C2(C)C(O)CC3OCC3(OC(C)=O)C2C(OC(=O)CC(C)C)C2(O)CC(OC(=O)C(O)C(C=C(C)C)NC(=O)OC(C)(C)C)C(C)=C1C2(C)C` (stereo not given), for which the IC50 worked out at 14 nM in assay [1]; 17 nM in assay [2]; 16 nM in assay [3]; 589 nM in assay [4]; 11 nM in assay [5].

Turning to `CC(=O)OC1C(=O)C2(C)C(O)CC3OCC3(OC(C)=O)C2C(OC(=O)C2CCCCC2)C2(O)CC(OC(=O)C(O)C(NC(=O)OC(C)(C)C)c3ccccc3)C(C)=C1C2(C)C` (stereo not given), the IC50 in assay [1] was found to be 5.7 nM; in assay [2], 4.8 nM; in assay [3], 5.6 nM; in assay [4], 412 nM; in assay [5], 1.8 nM.

With `CC(=O)OC1C(=O)C2(C)C(O)CC3OCC3(OC(C)=O)C2C(OC(=O)C=C(C)C)C2(O)CC(OC(=O)C(O)C(C=C(C)C)NC(=O)OC(C)(C)C)C(C)=C1C2(C)C` (stereo not given), the IC50 stood at 0.9 nM in assay [1]; 0.9 nM in assay [2]; 1.4 nM in assay [3]; 38 nM in assay [4]; 0.5 nM in assay [5].

As to `CC(=O)OC1C(=O)C2(C)C(O)CC3OCC3(OC(C)=O)C2C(OC(=O)C2CCCCC2)C2(O)CC(OC(=O)C(O)C(NC(=O)OC(C)(C)C)C3CCCCC3)C(C)=C1C2(C)C` (stereo not given), the IC50 was determined as 49 nM in assay [1]; 43 nM in assay [2]; 59 nM in assay [3]; 591 nM in assay [4]; 10 nM in assay [5].

These data come from ChEMBL document CHEMBL1130283, “Synthesis and structure-activity relationships of nonaromatic taxoids: effects of alkyl and alkenyl ester groups on cytotoxicity” (J Med Chem, 1997).
